The record followed here is ChEMBL document CHEMBL3232870, “Discovery of 3-(4-methanesulfonylphenoxy)-N-[1-(2-methoxy-ethoxymethyl)-1H-pyrazol-3-yl]-5-(3-methylpyridin-2-yl)-benzamide as a novel glucokinase activator (GKA) for the treatment of type 2 diabetes mellitus” (Bioorg Med Chem, 2014).

The target in the first assay is T1, Hexokinase-4 (Homo sapiens) (UniProt P35557).
T1 sequence (whole entry): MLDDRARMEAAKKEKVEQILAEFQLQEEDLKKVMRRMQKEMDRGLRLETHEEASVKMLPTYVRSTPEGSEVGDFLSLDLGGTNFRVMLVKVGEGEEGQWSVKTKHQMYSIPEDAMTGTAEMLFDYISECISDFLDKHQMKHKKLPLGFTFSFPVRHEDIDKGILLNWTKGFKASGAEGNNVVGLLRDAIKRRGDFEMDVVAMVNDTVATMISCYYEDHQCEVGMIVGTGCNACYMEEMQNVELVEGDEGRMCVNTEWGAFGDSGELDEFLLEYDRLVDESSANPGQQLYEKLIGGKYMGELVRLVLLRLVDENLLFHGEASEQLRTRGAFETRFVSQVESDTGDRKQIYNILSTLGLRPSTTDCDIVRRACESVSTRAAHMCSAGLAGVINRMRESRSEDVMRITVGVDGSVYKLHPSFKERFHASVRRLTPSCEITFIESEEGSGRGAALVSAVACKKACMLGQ
Description: Activity of recombinant human pancreatic glucokinase assessed as glucose half-maximal saturation concentration. An outline of the steps: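 Purified recombinant human pancreatic glucokinase coupled enzymatic assay, compounds in DMSO. Buffer: HEPES pH 7.4, KCl, MgCl2, DTT, ATP, NADP, G6PDH. Half-saturation glucose concentration S0.5 was reported. Values are means of three duplicate runs.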
Take `CCN(CC)Cc1csc(NC(=O)c2cc(Oc3ccc(S(C)(=O)=O)cc3)cc(-c3ncccc3C)c2)n1`: the S50 was 5.79 mM.

As for `COCCN(CCOC)Cc1csc(NC(=O)c2cc(Oc3ccc(S(C)(=O)=O)cc3)cc(-c3ncccc3C)c2)n1`, the S50 came out at 5.43 mM.

On to `CCNC(=O)Cc1csc(NC(=O)c2cc(Oc3ccc(S(C)(=O)=O)cc3)cc(-c3ncccc3C)c2)n1`, for which the S50 came to 4.35 mM.

Consider `COC(CNCc1csc(NC(=O)c2cc(Oc3ccc(S(C)(=O)=O)cc3)cc(-c3ncccc3C)c2)n1)OC`, for which the S50 came to 0.57 mM.

Regarding `Cc1cccnc1-c1cc(Oc2ccc(S(C)(=O)=O)cc2)cc(C(=O)Nc2nc(CNC(C)C)cs2)c1`, the S50 amounted to 3.98 mM.

Turning to `Cc1cccnc1-c1cc(Oc2ccc(S(C)(=O)=O)cc2)cc(C(=O)Nc2nc(CN3CCNCC3)cs2)c1`, the S50 is 3.08 mM.

With `Cc1cccnc1-c1cc(Oc2ccc(S(C)(=O)=O)cc2)cc(C(=O)Nc2nc(CC(=O)NC3CC3)cs2)c1`, the S50 was found to be 1.78 mM.

As for `C#CCNCc1csc(NC(=O)c2cc(Oc3ccc(S(C)(=O)=O)cc3)cc(-c3ncccc3C)c2)n1`, the S50 was 2.21 mM.

For `COCC(C)NCc1csc(NC(=O)c2cc(Oc3ccc(S(C)(=O)=O)cc3)cc(-c3ncccc3C)c2)n1` (centres undefined), the S50 came out at 2.27 mM.

In the case of `CCCNCc1csc(NC(=O)c2cc(Oc3ccc(S(C)(=O)=O)cc3)cc(-c3ncccc3C)c2)n1`, the S50 turned out to be 4.51 mM.

Consider `COCCN(C)Cc1csc(NC(=O)c2cc(Oc3ccc(S(C)(=O)=O)cc3)cc(-c3ncccc3C)c2)n1`, for which the S50 was found to be 4.56 mM.

Turning to `COCCOCn1ccc(NC(=O)c2cc(Oc3ccc(S(C)(=O)=O)cc3)cc(-c3ncccc3C)c2)n1`, the S50 amounted to 2.33 mM.

With `Cc1cccnc1-c1cc(Oc2ccc(S(C)(=O)=O)cc2)cc(C(=O)Nc2ccn(CCN3CCOCC3)n2)c1`, the S50 worked out at 3.54 mM.

On to `Cc1cccnc1-c1cc(Oc2ccc(S(C)(=O)=O)cc2)cc(C(=O)Nc2nc(CN3CCOCC3)cs2)c1`, for which the S50 amounted to 3.24 mM.

As to `Cc1cccnc1-c1cc(Oc2ccc(S(C)(=O)=O)cc2)cc(C(=O)Nc2nccs2)c1`, the S50 was 2.01 mM.

For the compound `Cc1cccnc1-c1cc(Oc2ccc(S(C)(=O)=O)cc2)cc(C(=O)Nc2nc(CN3CCN(C)CC3)cs2)c1`, the S50 was 3.44 mM.

Consider `Cc1cccnc1-c1cc(Oc2ccc(S(C)(=O)=O)cc2)cc(C(=O)Nc2ncc(F)s2)c1`, for which the S50 came to 1.95 mM.

Turning to `Cc1cccnc1-c1cc(Oc2ccc(S(C)(=O)=O)cc2)cc(C(=O)Nc2ccn(C)n2)c1`, the S50 was determined as 3.89 mM.

The next assay concerns Mus musculus. Description: Antidiabetic activity in po dosed C57BL/J6 mouse assessed as reduction of glucose AUC preincubated for 30 mins followed by glucose challenge measured after 30 to 180 mins by oral glucose tolerance test.
`COCCOCn1ccc(NC(=O)c2cc(Oc3ccc(S(C)(=O)=O)cc3)cc(-c3ncccc3C)c2)n1`: the Activity result was “Dose-dependent effect”.
